Data published in ChEMBL document CHEMBL1125623, “Tetrahydropyridyloxadiazoles: semirigid muscarinic ligands” (J Med Chem, 1991).

Tests used:
[1] = pKa value was determined; type: physicochemical
Method in brief: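 Determined by autotitration with a pH meter and autoburette; mean of two or more independent measurements.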

[2] = target: T1, Muscarinic acetylcholine receptor (Rattus norvegicus) (UniProt P08482+P08483+P08485+P08911+P10980)
[3] = target: T1, Muscarinic acetylcholine receptor (Rattus norvegicus); remark: listed apart in the source
[4] = target: T1, Muscarinic acetylcholine receptor (Rattus norvegicus); assay: Apparent binding affinity against rat cortical Muscarinic acetylcholine receptor by the displacement of [3H]N-methylscopolamine; type: protein assay
Method in brief: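 Membranes from cortex of male Sprague-Dawley rats (250–300 g), resuspended in 20 mM HEPES Krebs' buffer pH 7.4. Displacement of 0.1 nM [3H]-N-methylscopolamine; 60 min incubation at 30 °C, ended by filtration. Apparent affinity constant corrected for radioligand occupancy, given in micromolar; geometric mean of at least three independent experiments on separate occasions.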

[5] = target: T1, Muscarinic acetylcholine receptor (Rattus norvegicus); assay: Apparent binding affinity against rat cortical Muscarinic acetylcholine receptor by the displacement of [3H]oxotremorine-M; type: protein assay
Method in brief: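 Rat brain membranes from male Sprague-Dawley rats (250–300 g), resuspended in 20 mM HEPES buffer pH 7.4. Displacement curves use 3.0 nM [3H]oxotremorine-M; incubation 40 min at 30 °C, stopped by filtration through polyethyleneimine-presoaked filters.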

[6] = Ratio of apparent binding affinities of NMS and Oxo-M

Row | pKa [1] | K app [2] | K app [3] | K app [4] | K app [5] | Ratio [6] | SMILES
1 | 8.23 | 2.5 µM | 0.035 µM |  |  |  | C=Cc1noc(C2=CCCNC2)n1
2 |  | 25 µM | 0.97 µM |  |  |  | CCC1C=C(c2nc(C)no2)CNC1 (stereo not given)
3 | 7.34 | 15 µM | 0.87 µM |  |  |  | Cc1noc(C2=CC(C)CN(C)C2)n1 (stereo not given)
4 | 8.17 | 2.7 µM | 0.037 µM |  |  |  | Cc1noc(C2=CC(C)CNC2)n1 (stereo not given)
5 | 8.24 | 2.3 µM | 0.0031 µM |  |  |  | Cc1noc(C2=CCCNC2)n1
6 |  | 13 µM | 0.23 µM |  |  |  | OCCc1noc(C2=CCCNC2)n1
7 | 7.35 | 2.4 µM | 0.061 µM |  |  |  | Cc1noc(C2=CCC(C)N(C)C2)n1 (stereo not given)
8 | 8.58 | 3.5 µM | 0.082 µM |  |  |  | CN(C)c1noc(C2=CCCNC2)n1
9 | 7.24 | 2.5 µM | 0.12 µM |  |  |  | CN1CCC=C(c2nc(N(C)C)no2)C1
10 |  | 4.3 µM | 0.0074 µM |  |  |  | CCc1noc(C2=CCCNC2)n1
11 | 8.25 |  |  |  |  |  | Nc1noc(C2=CCCNC2)n1
12 | 8.2 |  |  | 16 µM | 0.12 µM | 130 | Cc1noc(C2=CCC(C)NC2)n1 (stereo not given)
13 |  | 34 µM | 0.11 µM |  |  |  | OCc1noc(C2=CCCNC2)n1
14 | 7.16 |  |  |  |  |  | Cc1noc(C2=CCCN(C)C2)n1

Row | SMILES | pKa [1] | K app [2] | K app [3] | K app [4] | K app [5] | Ratio [6]
15 | COC(=O)C1=CCCNC1 |  | 23 µM | 0.012 µM |  |  | 
16 | FCCc1noc(C2=CCCNC2)n1 | 8.29 | 5.7 µM | 0.021 µM |  |  | 
